Bioassay records (PubChem)
PG9 binder: binders of HIV-1 gp120 antibody PG9, primary screen, biochemical, TR-FRET | TR-FRET gp120-PG9 antibody binding | inhibition, % at 6.7 µM | actives 0.43% (n = 360,000) | HIV-1 gp120 / PG9 antibody interaction; in the data active means inhibition above about 8.5%
NR2E3 ag-1: NR2E3 agonists in two-hybrid cells, primary screen, cell-based, luminescence, CHO-S, Gal4-NCOR/VP16-NR2E3; inhibition of corepressor binding, % at 3.98 µM; actives 0.35% (n = 360,000); Photoreceptor-specific nuclear receptor (Homo sapiens), Q9Y5X4; luciferase;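 active means inhibition above the mean of all tested compounds plus 3 SD, cut at about 70% in these data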;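 further: 0% = DMSO with NR2E3 transfected cells and 100% = cells lacking NR2E3 construct; higher means lower luciferase signal from less NR2E3 corepressor binding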
NR2E3 ag-2: inhibitors of NR2E3-RetCOR corepressor binding, primary screen, NR2E3 agonist project, biochemical, TR-FRET, GST-NR2E3, biotin-RetCOR; actives 0.12% (n = 320,000); 1536-well; Photoreceptor-specific nuclear receptor (Homo sapiens), Q9Y5X4; inhibition of corepressor binding, % at 4.78 µM; AID 2300, 2010;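 active means percent inhibition above the cutoff of mean plus 3 SD of all tested compounds, set per screening campaign, cut at about 20% in these data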;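 further: 0% = DMSO wells and 100% = biotin wells as full block of FRET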
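System: GST-tagged NR2E3 plus biotinylated RetCOR corepressor; Buffer or medium: pH 7.5 Tris-based buffer; Probe or stimulus: RetCOR corepressor, biotinylated, 7 nM; Doses: compound at 4.8 µM, single dose; Schedule: 5 h incubation at 4 °C; Technique: time-resolved FRET; Evaluation: percent inhibition of TR-FRET ratio; Replication: one well per compound, singlicate testing.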
NR1D1 modulator: modulators of Rev-erb alpha DNA binding, primary screen, biochemical, FITC-DNA, fluorescence polarization, uHTS; AID 1259318, 2017; activity, % at 10 µM; Rev-erbα–FITC-DNA binding, 90 min; Nuclear receptor subfamily 1 group D member 1 (Homo sapiens), P20393; actives 0.79% (n = 370,000);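 active means activity above about 14%, limit read from the data; passing the limit was not always enough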;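 further: 0% = DMSO wells with 35 nM protein and 100% = DMSO wells with 750 nM protein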
Target sequence (P20393 whole entry, looked up): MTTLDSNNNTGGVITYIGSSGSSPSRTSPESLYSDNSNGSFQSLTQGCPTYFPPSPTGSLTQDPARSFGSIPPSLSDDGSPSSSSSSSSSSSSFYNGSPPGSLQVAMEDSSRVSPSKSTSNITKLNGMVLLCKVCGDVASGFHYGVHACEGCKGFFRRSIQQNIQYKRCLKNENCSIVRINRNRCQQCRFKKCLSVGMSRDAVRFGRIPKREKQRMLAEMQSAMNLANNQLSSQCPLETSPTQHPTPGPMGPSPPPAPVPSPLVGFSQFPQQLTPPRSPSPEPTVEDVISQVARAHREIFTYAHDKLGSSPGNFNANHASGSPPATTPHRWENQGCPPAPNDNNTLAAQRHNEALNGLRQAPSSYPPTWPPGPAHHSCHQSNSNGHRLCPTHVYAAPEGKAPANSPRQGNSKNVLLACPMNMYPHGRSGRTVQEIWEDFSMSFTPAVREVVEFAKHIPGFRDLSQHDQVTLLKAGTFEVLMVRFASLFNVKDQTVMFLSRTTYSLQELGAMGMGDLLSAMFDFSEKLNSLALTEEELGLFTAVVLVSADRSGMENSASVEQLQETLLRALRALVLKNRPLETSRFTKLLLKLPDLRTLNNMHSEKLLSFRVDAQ
PG9 bind confirm: binders of anti-gp120 antibody PG9, confirmation, biochemical, TR-FRET; shares compounds with PG9 binder; TR-FRET PG9 antibody binding; inhibition, % at 6.7 µM; actives 90% (n = 1,500); in the data active means inhibition above about 9%
PGV04 counter: binders of control antibody PGV04, counter-screen for PG9 antibody binder project, biochemical, TR-FRET, distinct HIV envelope site; actives 95% (n = 1,500); inhibition, % at 6.7 µM; shares compounds with PG9 binder; AID 651604, 2012; TR-FRET PGV04 antibody-gp120 binding; in the data active means inhibition above about 9.5%
Active calls of the source: *; · = no result given. Hits are enriched below; roughly 1.5% of the tested compounds scored in any of these assays.

SMILES	PG9 binder	NR2E3 ag-1	NR2E3 ag-2	NR1D1 modulator	PG9 bind confirm	PGV04 counter
COCCCn1c(=O)/c(=C\c2ccc(OC(F)F)c(OC)c2)s/c1=C(/C#N)C(N)=O	14*	0	7	2	36*	39*
CCCCNS(=O)(=O)c1ccc2nc(-c3cccnc3)cc(C(=O)NCCCOC)c2c1	11*	9	-2	0	13*	15*
O=C(CSc1nc(-c2ccccc2)nc2ccccc12)Nc1nccs1	29*	-10	-21	8	·	·
O=C(COC(=O)c1cc2ccccc2oc1=O)Nc1ccc(F)cc1F	15*	-25	-1	1	16*	48*
CNC(=O)NC(=O)CSc1nc(-c2cccs2)c(C#N)c(=O)[nH]1	58*	-13	·	5	58*	70*
CC(=O)c1c(C)[nH]c(C(=O)Nc2ccc(C)cc2Br)c1C	10*	-138	1	0	8	11*
NS(=O)(=O)c1ccc2nc(NC(=O)Nc3ccccc3F)sc2c1	2	-92	4	-6	·	·
CCN1CCN(C(=O)c2cc(COc3ccc4ncccc4c3)on2)CC1	-1	36	1	-4	·	·
O=C(NC1CCCCN(Cc2cccc(Cl)c2)C1=O)c1ccc(Cl)cc1Cl (stereo not given)	·	·	·	-2	·	·
Cc1cc2cc(CNC(=O)Cc3ccc([N+](=O)[O-])cc3)ccc2n1C	10*	-3	0	-6	13*	21*
COC(=O)[C@]12C[C@H](CC(=O)N3CCCC3)C(=O)N(Cc3cccc4ccccc34)C1=C[C@H](C1CCCC1)O[C@@H]2C	·	·	·	4	·	·
O=C(Cn1ccc2ccccc2c1=O)NCC1COc2ccccc2O1 (stereo not given)	17*	-4	0	-1	21*	27*
O=C(CSc1nnc2ccccn12)Nc1cccc(-c2nc3ccccc3s2)c1	8.9*	-128	1	20	13*	25*
C=CCN1C=C2C(=O)C(C)(OC(=O)c3ccc(OC)cc3)C(=O)C(c3ccco3)=C2C=C1CCCC (stereo not given)	9.7*	9	14	-4	16*	20*
CC1(C)Cc2nc3oc4c(=S)nc[nH]c4c3cc2CO1	19*	-53	4	1	11*	12*
COC(=O)[C@]12C[C@H](CC(=O)NCc3cccs3)C(=O)N(Cc3ccc4c(c3)OCO4)C1=C[C@H](C(C)C)O[C@@H]2C1CC1	·	·	·	2	·	·
CC(C)Oc1ccc(C(=O)Nc2ccc(NC(=O)c3ccco3)c(Cl)c2)cc1	11*	-43	4	8	16*	23*
COc1ccc(CCn2c(SCC(=O)Nc3cc(C)on3)nc3ccsc3c2=O)cc1OC	36*	4	1	12	46*	56*
O=C(NCCN1C(=O)C2C3C=CC(C3)C2C1=O)c1cc(F)cc(F)c1 (stereo not given)	·	·	·	8	·	·
CC1=C(C#N)C(c2ccccc2)C2=C(N1)c1ccccc1C2=O (stereo not given)	0	-7	-1	-3	·	·
CC1=CC(=C(C#N)C#N)C=C(C)N1CCN1CCN(C(=O)Nc2cccc(Cl)c2)CC1	12*	-15	12	15	17*	26*
COc1ccc2oc(=O)c(C(=O)NCc3ccc(C)cc3)cc2c1	8.8*	-1	-3	4	16*	24*
COc1ccccc1C=NNC(=O)CSc1nc2ccccc2n1Cc1ccc(Cl)cc1	·	·	·	-6	·	·
CCCCNS(=O)(=O)CC1NCc2cc(OC)ccc21 (stereo not given)	·	·	·	-1	·	·
CCCN(CCC)C(=O)C(CCC(=O)OCCCN1CCN(CCOC(=O)Cc2c(C)n(C(=O)c3ccc(Cl)cc3)c3ccc(OC)cc23)CC1)NC(=O)c1ccccc1 (stereo not given)	·	·	·	6	·	·
SMILES	PG9 binder	NR2E3 ag-1	NR2E3 ag-2	NR1D1 modulator	PG9 bind confirm	PGV04 counter
Cc1ccc(C)c(NC(=O)C2CCCN(S(=O)(=O)c3ccc4[nH]c(=O)ccc4c3)C2)c1 (stereo not given)	16*	-1	0	10	13*	21*
CSc1cc(-c2ccc(Cl)cc2)c(C(=O)NC(C)C)s1	18*	-7	-4	4	9	13*
O=C(CCc1nc2ccccc2c(=O)[nH]1)OCc1ccc(-c2ccccc2)cc1	9.3*	-19	0	16	17*	24*
CCOC(=O)Cc1csc(NC(=O)CSc2nc(-c3ccccc3)c(C#N)c(=O)[nH]2)n1	0	-8	12	-1	·	·
CSc1nc(N)nc(SCC(=O)OC(C)C)c1C#N	-1	-53	1	-1	·	·
COc1cccc(C2C(C(=O)c3cc4ccccc4o3)=C(O)C(=O)N2CCN2CCOCC2)c1 (stereo not given)	15*	-12	12	-2	31*	54*
COc1ccccc1-c1nc(SCC(=O)NCc2ccco2)c2c(=O)n(C)c(=O)n(C)c2n1	28*	-15	4	2	26*	30*
Cc1ccc(C(=O)C2=C(O)C(=O)N(Cc3cccnc3)C2c2ccc(Cl)cc2)o1 (stereo not given)	19*	7	18	-1	27*	36*
CCn1c(CNc2ccc(C(=O)O)cc2)nc2ccccc21	-2	-2	-2	-1	·	·
O=C(Cn1nnc(-c2ccccc2F)n1)Nc1ccc(F)cc1F	·	·	·	-1	·	·
CNc1nc(N)c([N+](=O)[O-])c(Nc2ccccc2)n1	·	·	·	-3	·	·
O=C(Nc1ccc(OC(F)F)c(Cl)c1)Nc1ccc2c(c1)OCO2	0	-10	1	5	·	·
N=c1oc2ccccc2cc1-c1nc(-c2ccc(Cl)cc2)cs1	10*	4	2	1	8.8*	13*
CCCCCCC/C=C(\C)[C@@H](O)[C@@H](C)C(=O)N1CCC[C@@H]1C(=O)O	·	·	·	-4	·	·
COC(=O)C1CN(Cc2cn(Cc3ccc(OC)cc3)nn2)CCS(=O)(=O)N1Cc1ccccc1 (stereo not given)	·	·	·	-5	·	·
COC(=O)[C@]12C[C@H](CC(=O)NCC3CCCCC3)C(=O)N(Cc3ccco3)C1=C[C@H](C1CCCC1)O[C@@H]2C	·	·	·	-2	·	·
Cc1ccc(-c2nnc(NCc3nc4ccccc4[nH]3)c3ccccc23)cc1S(=O)(=O)N1CCOCC1	·	24	-3	·	·	·
COc1ccc2cc(CN(CC3COCCO3)S(=O)(=O)c3ccc(Cl)cc3)c(=O)[nH]c2c1 (stereo not given)	24*	-45	-1	2	26*	31*
COc1ccc(CN2CCN(c3cc(C)nc4c5c(C)cc(C)nc5nn34)CC2)cc1F	0	-21	1	0	·	·
